TRPC6 inh: inhibitors of mouse TRPC6 channel; Q61143; HEK293-TRPC6, membrane potential dye, ACh-evoked depolarization; active compounds read low; B-score at 10 µM; 1.1% of 310,000 active; AID 2553;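 active = B-score under library mean minus 3 SD, initial fluorescence not abnormally high, positive integrated signal ratio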;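 note: B-score derived from integrated fluorescence ratio over the kinetic read; more negative B-score means stronger inhibition of depolarization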
TRPC4 agonist: opens the mouse TRPC4 cation channel | HEK293 TRPC4beta/mu-opioid, Fluo4 calcium fluorescence; active compounds read high | B-score at 10 µM | 0.49% of 310,000 active | AID 2237;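 active = B-score above 5 SD of library B-scores, and initial fluorescence ratio not above library mean plus 5 SD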;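 note: positive B-score marks a calcium rise read as TRPC4 activation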
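System – HEK293 cells stably co-expressing mouse TRPC4beta and mu-opioid receptor · Signal – Fluo4 calcium-sensitive dye fluorescence, kinetic, 1 Hz baseline · Benchmarks – buffer (low) and maximal DAMGO (high) · Read-out – B score of integrated fluorescence ratio per well · Incubation – dye loading 45 min room temperature, 110 s kinetic read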
TRPC4 potent: allosterically enhances the mouse TRPC4 cation channel; HEK293 TRPC4beta/mu-opioid, DAMGO EC20, Fluo-4 Ca2+ flux; active compounds read high; B-score at 10 µM; 0.42% of 310,000 active; AID 2227;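 active = B-score of calcium response area above 5 SD of library B-scores, with initial fluorescence ratio within 5 SD of library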;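 note: B-score of integrated fluorescence ratio over time as area under calcium response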
TRPC6 activator: activates the mouse TRPC6 cation channel; Q61143; HEK293-TRPC6 membrane potential dye fluorescence; active compounds read high; B-score at 10 µM; 0.13% of 310,000 active; AID 2550;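 active = B-score of the integrated fluorescence ratio above library mean plus 3 SD, and starting fluorescence ratio within library mean plus 5 SD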;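 note: higher score means more depolarization so channel activation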
TRPC4 inh: TRPC4 (mouse) channel inhibition. Q9QUQ5. HEK293 TRPC4beta/mu-opioid, DAMGO-evoked Fluo4 calcium flux; active compounds read low. B-score at 10 µM. 0.39% of 300,000 active. AID 2247;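 active = B-score over 3 SD under the library average, no early fluorescence shift, positive overall ratio signal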
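test system = HEK293 cells with stable TRPC4beta plus mu-opioid receptor expression | detection = Fluo4 Ca2+ flux fluorescence | read-out = integrated fluorescence ratio relative to baseline, converted to per-well B score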
An asterisk follows results filed as active; i = inactive. Only some compounds are listed: those with a hit (about 2.3% of all), similar ones and a draw of the others.

SMILES	TRPC6 inh	TRPC4 agonist	TRPC4 potent	TRPC6 activator	TRPC4 inh
NC(=O)CCS(=O)(=O)c1ccc(Cl)cc1	i	i	i	i	i
O=C(NCC1CCCO1)c1ccc(F)c2ccccc12 (centres undefined)	i	i	i	i	i
COCCC(=O)N1CCC(Oc2ccc(C(=O)NC3CCOC(C)(C)C3)cc2)CC1 (centres undefined)	i	i	i	i	i
Cc1ccc(NS(=O)(=O)c2ccc(C(=O)NCc3ccccn3)cc2)cc1	i	44*	i	i	i
C/C=C/Cn1c(SCCCc2ccccc2)nc2c1c(=O)[nH]c(=O)n2C	i	i	86*	i	i
O=c1oc(Nc2cccc(F)c2)nc2ccccc12	i	i	i	i	i
COc1cc2[nH]c(=O)n3nc(-c4ccccc4)nc3c2cc1OC	i	i	i	i	i
COc1cc(NC(=O)Cc2cccs2)cc(OC)c1	i	i	i	i	i
O=C(Nc1cccc2ccccc12)NC1Cc2ccccc2C1	i	i	i	i	i
Nc1cccc2c1C(=O)N(C(=O)/C=C/c1ccc(F)cc1)C2=O	i	i	i	i	i
CC(C)(C)c1ccccc1NC(=O)NC1CCN(Cc2c(F)cccc2Cl)CC1	i	116*	i	i	i
Cn1nnnc1SCC(=O)Nc1cc(S(=O)(=O)N2CCCC2)ccc1Cl	i	i	i	i	i
CCOC(=O)C1(CCOc2ccccc2)CCN(Cc2ccc(C)o2)CC1	i	i	i	i	-6*
Cc1cc(NC(=O)CSc2nc(-c3ccccc3)c(C#N)c(=O)[nH]2)no1	i	i	i	i	i
CC1CN(c2nc3c(c(=O)n(Cc4ccc(Cl)c(Cl)c4)c(=O)n3C)n2C)CC(C)O1 (centres undefined)	i	i	14*	i	i
Cc1ccsc1CN(C(=O)c1ccccc1)C1CCS(=O)(=O)C1 (centres undefined)	i	i	i	i	i
CCOc1ccc(CN2CCNC(=O)C2CC(=O)NCCc2ccccn2)cc1 (centres undefined)	i	112*	i	i	i
Cc1ccc(C)c(N2CCN(CCCNC(=O)Cn3c(=O)c4cccn4c4cccnc43)CC2)c1	i	i	i	i	-5*
Cc1ccc(C2=NC(C(F)(F)F)(C(F)(F)F)c3c(n(-c4ccc(F)cc4)c(=O)[nH]c3=O)N2)cc1	i	i	12*	i	i
Cc1cc(OCCCN2CCCC2)ccc1Cl	i	i	12*	i	i
O=C(NC1CCCCC1)C(c1ccc(F)cc1)N(CCN1CCOCC1)C(=O)c1ccc(-c2ccccc2)[nH]1 (centres undefined)	i	i	i	i	i
C=CCC(O)(CC=C)CNC(=O)c1ccc(OC)c(OC2CCN(C(C)=O)CC2)c1	i	i	i	i	i
Cc1ccc(C)c(NS(=O)(=O)c2c(C)nn(C)c2C)c1	i	i	i	i	i
CCOC(=O)C1(Cc2cccc(OC)c2)CCN(Cc2ccc3c(c2)OCCO3)CC1	i	56*	i	i	i
CN(C)CCOc1ccc2ccccc2c1	i	i	16*	i	i
SMILES	TRPC6 inh	TRPC4 agonist	TRPC4 potent	TRPC6 activator	TRPC4 inh
Cn1c(N)c(Br)c(-c2ccc(F)cc2)c(C#N)c1=O	i	i	i	i	-5*
O=S(=O)(c1ccc(Cl)cc1)N1CCN2CCCC2C1 (centres undefined)	i	98*	34*	i	i
COC(=O)/C=C1\SC(=NC(=O)c2ccc(C)cc2)NC1=O	i	i	i	i	i
COc1ccc(F)cc1C(=O)C1CCCN(Cc2ccc3c(c2)OCCO3)C1 (centres undefined)	i	i	i	i	-7*
CC(C)n1cc(CN2CCC(C(=O)Nc3ccc(Oc4ccccc4F)cc3)CC2)cn1	i	i	i	i	i
CC(C)CCn1c(=O)c2ccccc2n2c(CCC(=O)NC3CCN(Cc4ccccc4)CC3)nnc12	i	i	i	i	i
COC(=O)CN1C(=O)COc2ccc(S(=O)(=O)N3CCCCCC3)cc21	i	i	i	i	i
COCc1ccc(CN2CCCC(CO)(Cc3ccccc3C)C2)o1 (centres undefined)	i	i	i	i	i
CN(C)CCN(C(=O)c1cccc(Cl)c1)c1nc2c(Cl)cccc2s1	i	i	11*	i	i
Cc1ccc(-c2cc3nc(C)cc(NCc4ccco4)n3n2)cc1	i	i	i	i	i
CCOC(=O)c1ccc(N=C2C(=S)N(c3ccc(C(=O)OCC)cc3)C(=N)N2/N=C/c2ccccc2)cc1	i	i	17*	i	i
O=C(NNC(=S)NC(=O)c1ccco1)c1ccc(F)cc1	i	67*	i	i	i
CCCCN(C(=O)Cn1nnc2ccccc21)C(C(=O)NCCOC)c1ccc(OC)cc1 (centres undefined)	i	i	i	i	i
O=c1c(Cc2ccc(F)cc2)c(O)ccn1CCc1cnc[nH]1	i	108*	i	i	i
CCOc1ccc(C(=O)NCC(c2cccs2)N(C)C)cc1 (centres undefined)	i	50*	i	i	i
Cc1ccc(S(=O)(=O)N(C)CCCC(=O)N2CCCCC2)cc1	i	i	i	i	i
CC(C)CN(C(=O)COC(=O)CCC(=O)c1ccc(Cl)cc1)c1c(N)n(Cc2ccccc2)c(=O)[nH]c1=O	i	i	114*	i	i
CCCN(CCC)CCNC(=O)C1CCN(Cc2nc(-c3ccc(Cl)cc3)oc2C)CC1	-7.2*	i	i	i	i
Cc1ccc(CSc2nnc(-c3cccc(S(=O)(=O)N4CCOCC4)c3)n2C2CCCC2)cc1	i	i	18*	i	i
COc1c(C)cc(C(=O)C2CCCN(Cc3cccc4nccnc34)C2)cc1C (centres undefined)	i	110*	i	i	i
CN(CC(=O)Nc1ccc(Cl)cc1)C(=O)CCc1ccccc1	i	i	i	i	i
Cc1ccc(C(=O)N(c2ccccc2)C2CC(C)N(C(=O)c3ccco3)c3ccccc32)cc1 (centres undefined)	i	i	i	i	i
COc1ccc(OC)c(C(=O)Nc2c(O)ccc3ccccc23)c1	i	i	i	i	i

Screening results as filed in PubChem BioAssay.
